Test results published in ChEMBL document CHEMBL1125644, “A new class of calcium antagonists. 2. Synthesis and biological activity of 11-[[4-[4-(4-fluorophenyl)-1-piperazinyl]butyryl]amino]-6,11- dihydrodibenzo[b,e]-thiepin maleate and related compounds” (J Med Chem, 1991).
The source made the active and inactive calls. No cut-off for these calls is given here.

Legend:
Rattus norvegicus [1] = organism: Rattus norvegicus; test: Inhibition of calcium activation was assessed against calcium-induced constriction of potassium-depolarized rat aorta (Negative logarithm of the molar concentration); type: functional, organism-based; details: read-out: pA2 (converted)
Rattus norvegicus [2] = test: Preventive effect of compound was measured on vasopressin-induced ST depression rats at 10 mg/kg po dose after 2 hr of administration; +=Differ from control value; type: functional, organism-based; set-up: dose 10 mg/kg
In short: (§1)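 Male Donryu rats (150-220 g), pentobarbital 60 mg/kg ip. Compound in 0.5% tragacanth given orally; vasopressin 0.2 IU/kg iv via femoral vein cannula. Lead II ECG ST depression measured every 30 s for 5 min after vasopressin. 10-20 experiments; + means p < 0.05 vs control, - not significant.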

Rattus norvegicus [3] = test: Preventive effect of compound was measured on vasopressin-induced ST depression rats at 10 mg/kg po dose after 3h of administration; -=No significance; type: functional, organism-based; set-up: dose 10 mg/kg; in short: as §1
Rattus norvegicus [4] = test: Preventive effect of compound was measured on vasopressin-induced ST depression rats at 3 mg/kg po dose after 1 hr of administration; -=No significance; type: functional, organism-based; set-up: dose 3 mg/kg; in short: as §1
Rattus norvegicus [5] = test: Preventive effect of compound was measured on methacholine-induced ST elevation in anesthetized rats at 0.1 mg/kg iv dose with test compound (0-90 min); type: functional
In short: (§2)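 Male Sprague-Dawley rats (~500 g), pentobarbital 60 mg/kg ip. Methacholine 8 μg/kg bolus via carotid cannula near aortic valve into coronary ostia, before, at 0.5 min and every 5 min after iv compound (femoral vein; vehicle 5% ethanol in saline). Lead II ECG ST amplitude; mean ± SE, n=5; paired Student's t-test.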

Rattus norvegicus [6] = test: Preventive effect of compound was measured on methacholine-induced ST elevation in anesthetized rats at 0.1 mg/kg iv dose without test compound; type: functional; in short: as §2
Rattus norvegicus [7] = test: Preventive effect of compound was measured on methacholine-induced ST elevation in anesthetized rats at 0.3 mg/kg iv dose with test compound (0-90 min); type: functional; in short: as §2
Rattus norvegicus [8] = test: Preventive effect of compound was measured on methacholine-induced ST elevation in anesthetized rats at 1 mg/kg iv dose with test compound (0-90 min); type: functional; in short: as §2
Rattus norvegicus [9] = test: Preventive effect of compound was measured on methacholine-induced ST elevation in anesthetized rats at 1 mg/kg iv dose without test compound; type: functional; in short: as §2
Rattus norvegicus [10] = test: Preventive effect of compound was measured on vasopressin-induced ST depression rats at 10 mg/kg po dose after 1 hr of administration; +=Differ from control value; type: functional, organism-based; set-up: dose 10 mg/kg; in short: as §1
Rattus norvegicus [11] = test: Preventive effect of compound was measured on vasopressin-induced ST depression rats at 30 mg/kg po dose after 1 hr of administration; +=Differ from control value; type: functional, organism-based; set-up: dose 30 mg/kg; in short: as §1
Rattus norvegicus [12] = test: Preventive effect of compound was measured on vasopressin-induced ST depression rats at 30 mg/kg po dose after 3h of administration; +=Differ from control value; type: functional, organism-based; set-up: dose 30 mg/kg; in short: as §1
Rattus norvegicus [13] = test: Preventive effect of compound was measured on vasopressin-induced ST depression rats at 30 mg/kg po dose after 7 hr of administration; -=No significance; type: functional, organism-based; set-up: dose 30 mg/kg; in short: as §1
Rattus norvegicus [14] = organism: Rattus norvegicus; test: Inhibitory effect of compound on calcium influx by high potassium in isolated rat aorta; type: functional
In short: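 Rat aortic strips; compound present 30 min before and during 45Ca incubation under high potassium. Strips then washed 60 min at 4 °C in La-substituted solution (73.8 mM LaCl3, 5.5 mM glucose, 24 mM Tris), dissolved in toluene at 40 °C, counted by liquid scintillation; expressed as apparent tissue 45Ca content (mmol/kg wet wt).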

Rattus norvegicus [15] = organism: Rattus norvegicus; test: inhibitory effect of compound on contraction induced by high potassium in isolated rat aorta; type: functional
In short: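 Isolated rat aortic strips contracted with high potassium; compound added 30 min before measurement.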

Rattus norvegicus [16] = test: Preventive effect of compound was measured on vasopressin-induced ST depression rats at 10 mg/kg po dose after 3h of administration; +=Differ from control value; type: functional, organism-based; set-up: dose 10 mg/kg; in short: as §1
Rattus norvegicus [17] = test: Preventive effect of compound was measured on vasopressin-induced ST depression rats at 3 mg/kg po dose after 1 hr of administration; +=Differ from control value; type: functional, organism-based; set-up: dose 3 mg/kg; in short: as §1
Rattus norvegicus [18] = test: Preventive effect of compound was measured on methacholine-induced ST elevation in anesthetized rats at 0.3 mg/kg iv dose without test compound; type: functional; in short: as §2
Rattus norvegicus [19] = test: Preventive effect of compound was measured on vasopressin-induced ST depression rats at 30 mg/kg po dose after 7 hr of administration; +=Differ from control value; type: functional, organism-based; set-up: dose 30 mg/kg; in short: as §1
Rattus norvegicus [20] = organism: Rattus norvegicus; test: Inhibitory effect of compound on contraction induced by high potassium in isolated rat aorta; type: functional
In short: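 Std-Wistar rat thoracic aorta spiral strips (3–4 mm × ~30 mm) under 1.0 g tension in Krebs-bicarbonate, 95% O2/5% CO2, 37 °C, depolarized; isometric contraction to Ca2+ recorded.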

| SMILES | Kb (Rattus norvegicus [1]) | further results |
| --- | --- | --- |
| COc1cccc(N2CCN(CCCC(=O)NC3c4ccccc4C=Cc4ccccc43)CC2)c1 | 5.37 nM |  |
| O=C(CCCN1CCN(c2ccc(F)cc2)CC1)NC1c2ccccc2COc2ccccc21 (stereo not drawn) | 33.1 nM |  |
| O=C(CCCCN1CCN(c2ccc(F)cc2)CC1)NC1c2ccccc2CSc2ccccc21 (stereo not drawn) | 3.47 nM |  |
| O=C(CCCN1CCN(c2ccccc2)CC1)NC1c2ccccc2CSc2ccccc21 (stereo not drawn) | 1.74 nM |  |
| O=C(CCCN1CCN(c2ccccc2F)CC1)NC1c2ccccc2C=Cc2ccccc21 | 3.47 nM |  |
| O=C(CCCN1CCN(c2ccc(F)cc2)CC1)NC1c2ccccc2-c2ccccc21 | 69.2 nM |  |
| O=C(CCCN1CCN(S(=O)(=O)Oc2ccccc2)CC1)NC1c2ccccc2CSc2ccccc21 (stereo not drawn) | 10.5 nM |  |
| COc1ccc(N2CCN(CCCC(=O)NC3c4ccccc4CSc4ccccc43)CC2)cc1 (stereo not drawn) | 3.39 nM |  |
| O=C(CCCN1CCN(c2ccc(C(F)(F)F)cc2)CC1)NC1c2ccccc2C=Cc2ccccc21 | 2.09 nM |  |
| Cc1ccc(N2CCN(CCCC(=O)NC3c4ccccc4CSc4ccccc43)CC2)cc1 (stereo not drawn) | 3.31 nM |  |
| O=C(CCCN1CCN(C(=O)c2ccccc2)CC1)NC1c2ccccc2C=Cc2ccccc21 | 20.9 nM |  |
| O=C(CCCN1CCN(CCCc2ccccc2)CC1)NC1c2ccccc2CSc2ccccc21 (stereo not drawn) | 12.3 nM |  |
| O=C(CCCN1CCN(C/C=C/c2ccccc2)CC1)NC1c2ccccc2C=Cc2ccccc21 | 30.9 nM |  |
| O=C(CCCN1CCN(c2ccccc2F)CC1)NC1c2ccccc2CSc2ccccc21 (stereo not drawn) | 3.24 nM |  |
| O=C(CCCN1CCN(c2ccc(F)cc2)CC1)NC1c2ccccc2Sc2ccccc21 | 10.5 nM |  |
| COc1ccc(CCN(C)CCCC(C#N)(c2ccc(OC)c(OC)c2)C(C)C)cc1OC (stereo not drawn) | 6.92 nM |  |
| COc1ccc([C@@H]2Sc3ccccc3N(CCN(C)C)C(=O)[C@@H]2OC(C)=O)cc1 [DILTIAZEM] |  | Activity (Rattus norvegicus [2]): Active; Activity (Rattus norvegicus [3]): inactive; Activity (Rattus norvegicus [4]): inactive; Activity (Rattus norvegicus [5]): 0.148 delta mV; Activity (Rattus norvegicus [6]): 0.227 delta mV; Activity (Rattus norvegicus [7]): 0.059 delta mV; Activity (Rattus norvegicus [8]): 0.091 delta mV; Activity (Rattus norvegicus [9]): 0.223 delta mV; Activity (Rattus norvegicus [10]): Active; Activity (Rattus norvegicus [11]): Active; Activity (Rattus norvegicus [12]): Active; Activity (Rattus norvegicus [13]): inactive; IC50 (Rattus norvegicus [14]): 352 nM; IC50 (Rattus norvegicus [15]): 203 nM |
| O=C(CCN1CCN(c2ccc(F)cc2)CC1)NC1c2ccccc2CSc2ccccc21 (stereo not drawn) | 2.82 nM |  |

| SMILES | Kb (Rattus norvegicus [1]) | further results |
| --- | --- | --- |
| O=C(CCCN1CCN(Cc2ccccc2)CC1)NC1c2ccccc2C=Cc2ccccc21 | 6.03 nM |  |
| O=C(CCCN1CCN(c2ccc(F)cc2)CC1)NC1c2ccccc2CSc2ccccc21.O=C(O)/C=C\C(=O)O (stereo not drawn) [MONATEPIL MALEATE] | 1.95 nM | Activity (Rattus norvegicus [2]): Differ from control value; Activity (Rattus norvegicus [16]): Differ from control value; Activity (Rattus norvegicus [17]): Differ from control value; Activity (Rattus norvegicus [6]): 0.198 delta mV; Activity (Rattus norvegicus [7]): 0.093 delta mV; Activity (Rattus norvegicus [18]): 0.203 delta mV; Activity (Rattus norvegicus [8]): 0.088 delta mV; Activity (Rattus norvegicus [9]): 0.241 delta mV; Activity (Rattus norvegicus [10]): Differ from control value; Activity (Rattus norvegicus [11]): Differ from control value; Activity (Rattus norvegicus [19]): Differ from control value; IC50 (Rattus norvegicus [14]): 16 nM; IC50 (Rattus norvegicus [15]): 21 nM |
| O=C(CCCN1CCN(c2ccc(F)cc2)CC1)NC1c2ccccc2C=Cc2ccccc21.O=C(O)/C=C\C(=O)O | 1.05 nM | Activity (Rattus norvegicus [6]): 0.165 delta mV; Activity (Rattus norvegicus [7]): 0.042 delta mV; Activity (Rattus norvegicus [18]): 0.188 delta mV; Activity (Rattus norvegicus [8]): 0.083 delta mV; Activity (Rattus norvegicus [9]): 0.224 delta mV |
| O=C(CCCN1CCN(c2ccc(Cl)cc2)CC1)NC1c2ccccc2CSc2ccccc21 (stereo not drawn) | 2.82 nM |  |
| O=C(CCCN1CCN(Cc2ccccc2)CC1)NC1c2ccccc2CSc2ccccc21 (stereo not drawn) | 2.88 nM |  |
| O=C(CCCN1CCN(C(=O)c2ccccc2)CC1)NC1c2ccccc2CSc2ccccc21 (stereo not drawn) | 36.3 nM |  |
| O=C(CCCN1CCN(c2ccc([N+](=O)[O-])cc2)CC1)NC1c2ccccc2CSc2ccccc21 (stereo not drawn) | 7.94 nM |  |
| O=C(CCCN1CCN(c2ccc(F)cc2)CC1)NC1c2ccccc2Oc2ccccc21 | 69.2 nM |  |
| O=C(CCCN1CCN(c2ccccc2)CC1)NC1c2ccccc2C=Cc2ccccc21 | 3.72 nM |  |
| COC(=O)C1=C(C)NC(C)=C(C(=O)OC)C1c1ccccc1[N+](=O)[O-] [NIFEDIPINE] |  | IC50 (Rattus norvegicus [14]): 4 nM; IC50 (Rattus norvegicus [20]): 2 nM |
| O=C(CCCN1CCN(CCc2ccccc2)CC1)NC1c2ccccc2C=Cc2ccccc21 | 8.91 nM |  |
| O=C(CCCN1CCN(C/C=C/c2ccccc2)CC1)NC1c2ccccc2CSc2ccccc21 (stereo not drawn) | 7.59 nM |  |
| COc1ccc(N2CCN(CCCC(=O)NC3c4ccccc4C=Cc4ccccc43)CC2)cc1OC | 5.01 nM |  |
| O=C(CCCCN1CCN(c2ccc(F)cc2)CC1)NC1c2ccccc2C=Cc2ccccc21 | 4.47 nM |  |
| O=C(CCCN1CCN(CC(=O)c2ccccc2)CC1)NC1c2ccccc2CSc2ccccc21 (stereo not drawn) | 15.5 nM |  |
| O=C(CCCN1CCN(c2ccc(F)cc2)CC1)NC1c2ccccc2CCc2ccccc21 | 9.33 nM |  |
| O=C(CCN1CCN(c2ccc(F)cc2)CC1)NC1c2ccccc2C=Cc2ccccc21 | 2.75 nM |  |
| O=C(CCCN1CCN(C(=O)Oc2ccccc2)CC1)NC1c2ccccc2CSc2ccccc21 (stereo not drawn) | 13.2 nM |  |
